Results published in ChEMBL document CHEMBL5244226, “Cyathane Diterpenes from Cultures of the Bird's Nest Fungus Cyathus hookeri and Their Neurotrophic and Anti-neuroinflammatory Activities” (J Nat Prod, 2019).
Active and inactive are the calls of the source. The rule behind the calls is not given here.

Legend:
PC-12 [1] = test: Neurotrophic activity in rat PC-12 cells assessed as induction of NGF-mediated neurite outgrowth at 10 uM measured after 48 hrs by microscopic analysis; assay type: functional, cell-based
Summary of the method: (§1)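 PC-12 cells (rat) grown in DMEM with 10% heat-inactivated horse serum and 5% FBS at 37 °C, 5% CO2. Plated 1 × 10^4/well on poly-L-lysine for 24 h, then 14 h in low-serum medium (2% HS, 1% FBS). Treated 48 h with compound (DMSO) plus NGF 20 ng/mL; NGF alone as positive control. Triplicate wells, 10 random phase-contrast fields per well, ≥100 cells per field. Neurite-bearing cells counted as percentage of total.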

BV-2 = test: Antineuroinflammatory activity in mouse BV-2 cells assessed as inhibition of LPS-induced NO production measured after 24 hrs by Griess reagent based assay; assay type: functional, cell-based; conditions: BV-2, 24 h
Summary of the method: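 BV-2 murine microglia in DMEM with 10% heat-inactivated FBS, seeded 2 × 10^4/well and grown 24 h at 37 °C. Then co-treated 24 h with LPS (E. coli 0111:B4, 1 μg/mL) plus test agent in DMSO. Controls were DMSO+LPS and quercetin. Supernatant nitrite by Griess reaction, A540, against a sodium nitrite standard curve. IC50 is the concentration halving NO output.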

PC-12 [2] = test: Cytotoxicity against rat PC-12 cells at 10 uM; assay type: toxicity, cell-based; conditions: pc-12, 10 µM
PC-12 [3] = test: Neurotrophic activity in rat PC-12 cells assessed as induction of NGF-mediated neurite outgrowth by measuring neurite bearing cells at 10 uM measured after 48 hrs by microscopic analysis (reference value: 15.7 +/- 0.1%); assay type: functional; summary of the method: as §1
PC-12 [4] = test: Neurotrophic activity in rat PC-12 cells assessed as induction of NGF-mediated neurite outgrowth by measuring neurite bearing cells at 5 uM measured after 48 hrs by microscopic analysis (reference value: 15.7 +/- 0.1%); assay type: functional; summary of the method: as §1

IC50 (BV-2) | Structure (SMILES) | Activity (PC-12 [1]) | Activity (PC-12 [2]) | Activity (PC-12 [3]) | Activity (PC-12 [4])
10.9 µM | CC(C)C1=C2[C@H]3CC=C(C=O)CC(=O)[C@]3(C)CC[C@@]2(C)CC1 | Active |  |  | 
6.9 µM | CO[C@H]1C[C@@H]2C3=C(C(C)C)CC[C@]3(C)CC[C@@]2(C)[C@@H](O)C=C1C=O |  | Toxic |  | 
22.1 µM | CC(C)C1=C2[C@H]3C[C@@H](O)C(CO)=C[C@H](O)[C@]3(C)CC[C@@]2(C)CC1 | Active |  |  | 
> 50 µM | CC(C)C1=C2[C@H]3C[C@H]4O[C@](O)([C@H](O)[C@H]4CO)[C@]3(C)CC[C@@]2(C)CC1 | Active |  |  | 
15.5 µM | CC(C)C1=C2[C@H]3C[C@H]4O[C@](O)([C@H](O)[C@@H]4C4O[C@@H](C)[C@@H](C)O4)[C@]3(C)CC[C@@]2(C)CC1 (some centres not stated) | Active |  |  | 
12 µM | CC(C)C1=C2[C@H]3C[C@H]4O[C@](O)(C=C4C4O[C@@H](C)[C@@H](C)O4)[C@]3(C)CC[C@@]2(C)CC1 (some centres not stated) | Active |  |  | 
32.8 µM | CC1=C[C@H](O)[C@]2(C)CC[C@@]3(C)CCC(C(C)C)=C3[C@H]2CC1 | Active |  |  | 
19.7 µM | CO[C@H]1C(=O)[C@]2(C)CC[C@@]3(C)CCC(C(C)C)=C3[C@H]2CC=C1C=O | Active |  |  | 
9.1 µM | CO[C@@H]1C(C=O)=CC[C@@H]2C3=C(C(C)C)CC[C@]3(C)CC[C@@]2(C)[C@H]1O |  | Toxic |  | 
> 50 µM | CC(C)C1=C2[C@H]3C[C@H]4O[C@](O)(C=C4C(=O)O)[C@]3(C)CC[C@@]2(C)CC1 | Active |  |  | 
27.3 µM | CC(C)C1=C2[C@H]3C[C@H]4O[C@](O)(C=C4COC(=O)C(C)O)[C@]3(C)CC[C@@]2(C)CC1 (some centres not stated) | Active |  | 32% | 28.1%
> 50 µM | CC(C)[C@]12CC[C@]3(C)CC[C@@]4(C)C(=O)C=C(CO)[C@H](O)C[C@@H]4[C@@]31O2 | Active |  |  | 
27.8 µM | CC1=CC(=O)[C@]2(C)CC[C@@]3(C)CCC(C(C)C)=C3[C@H]2CC1 | Active |  |  | 
> 50 µM | CC(C)C1=C2[C@H]3C[C@H]4O[C@](O)([C@H](O)[C@@H]4CO)[C@]3(C)CC[C@@]2(C)CC1 | Active |  |  | 
36.8 µM | COC(OC)C1=C[C@H](O)[C@]2(C)CC[C@@]3(C)CCC(C(C)C)=C3[C@H]2C[C@H]1OC | Active |  |  | 
